From ChEMBL document CHEMBL4196132, “Alkaloids with Immunosuppressive Activity from the Bark of Pausinystalia yohimbe” (J Nat Prod, 2018)
pIC50: −log10 of the molar value. Active and inactive are the calls of the source. The calls are words filed in the database; no cut-off is given here.

Key:
Assay type in all cases: functional, cell-based
MCF7 = test: Cytotoxicity against human MCF7 cells assessed as reduction in cell viability at 100 uM after 24 hrs by MTT assay
Method in brief: (§1)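 Human cancer lines grown in DMEM or RPMI-1640 with 10% FBS plus penicillin–streptomycin, 5% CO2, 37 °C. MTT read-out, viable-cell percentage measured at 490 nm. Doxorubicin hydrochloride as positive control.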

HepG2 = test: Cytotoxicity against human HepG2 cells assessed as reduction in cell viability at 100 uM after 24 hrs by MTT assay; method in brief: as §1
HT-29 = test: Cytotoxicity against human HT-29 cells assessed as reduction in cell viability at 100 uM after 24 hrs by MTT assay; method in brief: as §1
HeLa = test: Cytotoxicity against human HeLa cells assessed as reduction in cell viability at 100 uM after 24 hrs by MTT assay; method in brief: as §1
Murine T-cell line = test: Immunosuppressive activity in C57BL/6 mouse T cells assessed as inhibition of ConA-induced cell proliferation by MTT assay; conditions: C57BL/6, T-cell
Method in brief: (§2)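 Splenocytes from male C57BL/6 mice (6–8 weeks), red cells lysed, in RPMI 1640 with 10% FBS. 5 × 10^5 cells per well, 5% CO2, 37 °C, 24 h. Stimulated with ConA 5 μg/mL (T cells) or LPS 10 μg/mL (B cells). MTT added for 4 h, pellet dissolved in DMSO, read at 490 nm. CsA and MMF as positive controls.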

B-cell line = test: Immunosuppressive activity in C57BL/6 mouse B cells assessed as inhibition of LPS-induced cell proliferation by MTT assay; conditions: C57BL/6, B-cell; method in brief: as §2

Row | SMILES | Activity (MCF7) | Activity (HepG2) | Activity (HT-29) | Activity (HeLa) | pIC50 (Murine T-cell line) | pIC50 (B-cell line)
1 | CC[C@@H]1C[N@@+]2([O-])CCc3c([nH]c4ccccc34)[C@@H]2C[C@@H]1/C(=C\OC)C(=O)OC | inactive | inactive | inactive | inactive |  | 
2 | CC[C@H]1CN2CCc3c([nH]c4ccccc34)[C@@H]2C[C@@H]1/C(=C\OC)C(=O)OC (stereo in doubt; 14) | inactive | inactive | inactive | inactive |  | 
3 | C=C[C@H]1CN2CC[C@]3(C(=O)Nc4ccccc43)[C@@H]2C[C@@H]1/C(=C\OC)C(=O)OC | inactive | inactive | inactive | inactive |  | 
4 | CC[C@@H]1CN2CCc3c([nH]c4ccccc34)[C@@H]2C[C@@H]1/C(=C\OC)C(=O)OC | inactive | inactive | inactive | inactive |  | 
5 | CC[C@@H]1CN2CC[C@@]3(C(=O)Nc4ccccc43)[C@@H]2C[C@@H]1/C(=C\OC)C(=O)OC | inactive | inactive | inactive | inactive |  | 
6 | CC[C@@H]1CN2CCc3c([nH]c4ccccc34)C2=C2OC(=O)C(C(=O)OC)=C21 | inactive | inactive | inactive | inactive |  | 
7 | COC(=O)[C@H]1[C@H]2C[C@H]3c4[nH]c5ccccc5c4CCN3C[C@@H]2CC[C@@H]1O [CORYNANTHEINE] | inactive | inactive | inactive | inactive | 4.56 | 4.39
8 | C=C[C@H]1CN2CCc3c([nH]c4ccccc34)[C@@H]2C[C@@H]1/C(=C\OC)C(=O)OC | inactive | inactive | inactive | inactive | 4.77 | 4.87
9 | CC[C@@H]1CN2CC[C@]3(C(=O)Nc4ccccc43)[C@@H]2C[C@@H]1/C(=C\OC)C(=O)OC | inactive | inactive | inactive | inactive |  | 
10 | C=C[C@H]1C[N@+]2([O-])CCc3c([nH]c4ccccc34)[C@@H]2C[C@@H]1/C(=C\OC)C(=O)OC | inactive | inactive | inactive | inactive |  | 
11 | CC[C@@H]1CN2C=Cc3c([nH]c4ccccc34)C2=C2OC(=O)C(C=O)=C21 | inactive | inactive | inactive | inactive |  | 
12 | C=C[C@H]1C[N@@+]2([O-])CCc3c([nH]c4ccccc34)[C@@H]2C[C@@H]1/C(=C\OC)C(=O)OC | inactive | inactive | inactive | inactive |  | 
13 | CC[C@@H]1C[N@+]2([O-])CCc3c([nH]c4ccccc34)[C@@H]2C[C@@H]1/C(=C\OC)C(=O)OC | inactive | inactive | inactive | inactive |  | 
14 | C=C[C@@H]1CN2CC[C@@]3(C(=O)Nc4ccccc43)[C@@H]2C[C@@H]1/C(=C\OC)C(=O)OC | inactive | inactive | inactive | inactive |  | 
15 | CC[C@H]1C[N@@+]2([O-])CCc3c([nH]c4ccccc34)[C@@H]2C[C@@H]1/C(=C\OC)C(=O)OC | inactive | inactive | inactive | inactive |  | 
16 | CC[C@H]1CN2CCc3c([nH]c4ccccc34)[C@@H]2C[C@@H]1/C(=C\OC)C(=O)OC (stereo in doubt; 13) | inactive | inactive | inactive | inactive |  | 
